High-throughput results deposited in PubChem BioAssay by several laboratories.
The full list was thinned out, with hits kept by preference.
HCT116 bCat-KO = primary screen for growth suppressors in beta-catenin knockout HCT116 cells (colon tumor, human); viability, % at 10 µM; AID 818, 2007; actives 1.5% (n = 140,000); HCT116 beta-catenin knockout viability, CellTiter-Glo, 60 h; active compounds read low;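 active = viability at or under a set limit, the compound median less 4 SD, cut at about 6% in these data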;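 note: 0% = Hyamine 1622 control at 20 µM and 100% = untreated cell control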
H69AR inhibit = proliferation blockers of H69AR lung cancer cells, primary screen, cell-based, human, 86K library; H69AR lung tumor viability, ATP luminescence, 72 h; active compounds read low; viability, % at 10 µM; actives 6% (n = 85,000); AID 598, 2007;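 active = viability at or below 40%; inactive = viability above 40%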;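 note: multidrug resistant small cell line overexpressing MRP-1 efflux transporter; 100% = mean luminescence of untreated control wells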
PTK2B oligo ant = antagonists of Pyk2 self-association, primary screen, Q293 cells, FERM NanoBiT luminescence, HTS. Protein-tyrosine kinase 2-beta (Homo sapiens), Q14289. active compounds read low. z-score (the deposit names both 25 µM and 10 µM). actives 0.83% (n = 99,000);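 active = Z-score of -3 or lower, scaled per plate to the spread of control and sample wells; inactive = z-score above -3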;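 note: negative z-score means lost luminescence so less FERM oligomerization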
PTEN del growth = growth suppression of PTEN-null HCT116, primary screen, cell-based, CellTiter-Glo | HCT116 PTEN-null viability, 60 h; active compounds read low | viability, % at 10 µM | actives 1.2% (n = 140,000) | AID 827, 2007;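 active = viability at or below a set limit, 4 SD under the median of all tested compounds, cut at about 3.7% in these data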;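 note: PTEN knockout HCT116 line with beta catenin targeted HCT116 as companion control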
HUVEC inhibit = inhibitors of HUVEC proliferation, primary screen, cell-based, 384-well | AID 648, 2007 | actives 1.1% (n = 86,000) | CellTiter-Glo luminescence, 72 h; active compounds read low | viability, % at 10 µM (by protocol);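 active = viability at or below 30%; inactive = viability above 30%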;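 note: 100% = median luminescence of DMSO-only cell control wells on each plate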
Lung fibro prol = antiproliferative effect on LL 47 fibroblasts – human, LL 47 cells, CellTiter-Glo luminescence, primary screen | viability, % at 10 µM | actives 1.1% (n = 85,000) | AID 719, 2007 | LL 47 human lung fibroblast viability, ATP luminescence; active compounds read low;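 active = viability at or below 50% in the single dose screen; inactive = viability above 50%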;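 note: compound exposure lasted 72 h before the ATP readout; 100% = median luminescence of untreated cell-only wells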
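Material: human LL 47 lung fibroblast cells; quantity: 1,150 cells/well; medium: IMEM plus 15% FBS; doses: 0.1% DMSO in all compound wells; timing: overnight attachment after seeding, then 72 h compound exposure at 37 °C; detection: CellTiter-Glo luminescence; measure: % viability of median cell-only signal; controls: cell-only wells, no compound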
* marks the source's active call; other numbers are inactive results; . = not tested or not shown.

SMILES	HCT116 bCat-KO	H69AR inhibit	PTK2B oligo ant	PTEN del growth	HUVEC inhibit	Lung fibro prol
COc1cc(/C=C(\C#N)c2nc3ccccc3[nH]2)ccc1Oc1ccc([N+](=O)[O-])cn1	60	.	-3.3*	63	.	.
O=C(CSc1nnc2n1CCCN2C(=S)Nc1ccc(Cl)cc1)c1ccccc1	63	26*	-0.04	64	44	67
C=CCn1c(N)c(C(=O)Nc2ccc(C)c(C)c2)c2nc3ccccc3nc21	39	53	-4*	37	85	77
CCSC1=C(C#N)C2(CCCCC2)C(C#N)=C(N)N1	81	79	-0.88	87	90	86
O=C(NC(NC(=S)Nc1ccccc1Cl)C(Cl)(Cl)Cl)c1cccc(Cl)c1 (stereo not given)	5.6*	.	.	2.7*	.	.
Cc1nn(-c2nc3ccccc3s2)c(N)c1Sc1ccc(F)cc1	32	9.7*	1.4	15	59	18*
Cn1c(C(=O)N2CCN(c3ccc(Cl)cc3)CC2)cc2c(=O)n(C)c3ccccc3c21	.	75	.	.	92	94
Cc1cc(N2CCN(C(=O)c3ccco3)CC2)n2nc(C)c(-c3ccc(Cl)cc3)c2n1	.	16*	.	.	34	50
C/C(=C\C(=O)Nc1nccs1)c1ccccc1	83	90	-0.24	83	88	88
O=C(O)c1ccc(NS(=O)(=O)c2cc(Cl)ccc2Cl)cc1	94	103	0.55	86	81	93
C/C(=C/Cc1c(O)cc2oc(C)cc(=O)c2c1O)COC1OC(CO)C(O)C(O)C1O (stereo not given)	87	.	.	97	.	.
CCCn1c(NC(=O)c2ccccc2)nc2ccccc21	42	31*	-1.4	38	86	71
COc1cccc(/C=N/n2c(SC)nnc2-c2ccccc2)c1OC	59	96	0.24	68	90	105
CC(C)c1ccc(C2C3=C(CC(C)(C)CC3=O)NC3=C2C(=O)c2ccccc23)cc1 (stereo not given)	22	.	-3*	13	.	.
CC(=O)c1sc(Nc2nc(C)cc(C)n2)nc1C	84	29*	0.17	79	81	98
Nc1nc2ccccc2n1C(=O)c1ccco1	77	.	.	70	.	.
CCOC(=O)c1[nH]c(C)c(C(=O)NCc2ccc(C)cc2)c1C	91	91	.	68	59	97
CCc1ccc(-c2nc(C(N)=O)c3[nH]c(=O)n(-c4ccccc4OC)c3n2)cc1	39	16*	.	26	39	37*
CCc1ccc2c(c1)[C@]1(C(=O)N2)[C@@H]2C(=O)N(Cc3ccccc3)C(=O)[C@@H]2[C@@H]2CCCN21	90	91	-0.52	86	86	92
CC(C)(C)c1cnnn1-c1ccc(C(=O)CCl)cc1	102	1.6*	-0.85	93	40	16*
CCCc1cc(=O)[nH]c(-n2[nH]c3c(c2=O)CCCC3)n1	4.7*	.	-0.04	10	.	.
CSc1nc2ccc(NS(=O)(=O)c3cccc(Cl)c3Cl)cc2s1	92	.	.	108	.	.
COc1ccc(C(c2nnnn2C2CCCC2)N2CCC(C)CC2)c(OC)c1 (stereo not given)	64	62	-2.7	64	101	93
CCOc1ccc(C(=O)NCC(c2cccs2)N(C)C)cc1OCC (stereo not given)	91	.	.	91	.	.
Cc1ccc2c(CSc3nc4ccccc4c(=O)n3CCCO)cc(=O)oc2c1	.	67	.	.	76	98
Cc1c(C(=O)OC(C)C)sc(N)c1C(=O)OC(C)C	84	.	.	84	.	.
Cc1cccc(C(=O)O/N=C(\N)c2ccc(Br)cc2)c1	75	87	1.5	82	75	102
CN(c1ccccc1)S(=O)(=O)c1cccc(NC(=O)CSc2nncs2)c1	85	.	-0.64	79	.	.
